Lmaj promast = Leishmania major promastigote growth inhibition, primary screen. Leishmania major promastigotes, resazurin fluorescence viability. AID 1063, 2008. 9% of 200,000 active. inhibition, % at 10 µM; in the data active = inhibition above about 50%;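 note: promastigotes grown with compound for 44 hours at 28 °C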
WT yeast gro inh = growth inhibition of WT strain, primary screen, mitochondrial fusion inhibitor project, WT and mutant strains, chemical genetic; inhibition, % at 10 µM; AID 1362, 2008; mitochondrial fusion phenotypic screen; 2.1% of 190,000 active; in the data active = inhibition above about 58%; tested in S. cerevisiae
PMI activator = activators of human PMI, primary screen, biochemical, fluorescence intensity, near-Km mannose 6-phosphate | 0.005% of 190,000 active | activation factor at 20 µM | purified human PMI, coupled resazurin fluorescence, 20 min; stronger effect = higher value; 1 = vehicle control, 0 substrate-free wells | Mannose-6-phosphate isomerase (Homo sapiens), P34949;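 active = activation factor of 2 or more at 20 µM, relative to plate controls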
Target sequence (P34949 whole entry, looked up): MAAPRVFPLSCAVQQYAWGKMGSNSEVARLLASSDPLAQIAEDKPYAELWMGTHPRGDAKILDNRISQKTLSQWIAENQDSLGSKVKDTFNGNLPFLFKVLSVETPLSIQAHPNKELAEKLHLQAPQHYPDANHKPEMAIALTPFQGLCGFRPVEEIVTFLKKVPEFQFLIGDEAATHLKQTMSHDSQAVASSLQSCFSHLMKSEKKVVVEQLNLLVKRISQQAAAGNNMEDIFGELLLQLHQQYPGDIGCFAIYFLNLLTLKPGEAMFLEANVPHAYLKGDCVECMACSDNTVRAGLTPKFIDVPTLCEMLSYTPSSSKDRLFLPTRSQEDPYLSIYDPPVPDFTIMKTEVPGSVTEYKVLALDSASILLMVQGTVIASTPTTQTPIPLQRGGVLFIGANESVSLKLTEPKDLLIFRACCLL
Diaph act CS = compounds boosting diaphorase resazurin reduction – biochemical, uHTS, resorufin fluorescence, counter-screen for diaphorase-coupled primary assays, primary screen | Diaphorase/resazurin coupled assay, 16 min; stronger effect = higher value; 1 = vehicle wells, 0 = NADH-free wells | activation factor at 20 µM | 0.005% of 190,000 active | AID 1229, 2008;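 active = diaphorase activity raised at least twofold by the compound at 20 µM; inactive = activation factor below 2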
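Material: Clostridium kluyveri diaphorase, purified enzyme; Quantity: enzyme 0.07 U/mL final; Medium: HEPES pH 7.4 buffer with MgCl2 and Tween 20; Dosing: single compound dose of 20 µM, 1% DMSO final; Schedule: 16 min reaction at room temperature; Measured by: red resorufin fluorescence at 544/590 nm excitation/emission.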
PMI act satM6P = human PMI activators, high substrate, primary screen, biochemical, fluorescence intensity, near-saturating mannose 6-phosphate | Mannose-6-phosphate isomerase (Homo sapiens), P34949 | coupled PMI enzyme assay, resazurin fluorescence, 20 min; stronger effect = higher value; 1 = untreated enzyme, 0 = substrate-free blank | activation factor at 20 µM | 0.34% of 190,000 active | AID 1216, 2008;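 active = activation factor of 2 or more at 20 µM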
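Test system: human phosphomannose isomerase with PGI, G6PDH, diaphorase coupling enzymes; amount: 15 ng/mL PMI; incubation: enzyme reaction with compound 20 min at room temperature; technique: resorufin fluorescence (Ex 544/Em 590 nm) from resazurin via diaphorase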
The depositor's hits bear a star; . = no result given. A selection: hits, their analogues and other compounds. The true share with any hit is near 10%.

SMILES	Lmaj promast	WT yeast gro inh	PMI activator	Diaph act CS	PMI act satM6P
c1ccc(-c2csc(Nc3ncccn3)n2)cc1	-3	4	1	0.9	1.1
CC1(C)C(CSc2nc3ccccc3[nH]2)C1(Cl)Cl (stereo not given)	74*	35	1	0.9	1
COc1ccccc1CN1CCCC(C(=O)N(C)Cc2ccccc2)C1 (stereo not given)	52*	-8	0.9	0.9	1
CN(C)CCNC(=O)COc1ccc(C23CC4CC(CC(C4)C2)C3)cc1	101*	96*	1.2	1.2	1.1
O=C(CSc1nnc(Cc2cccs2)n1-c1ccc(Cl)cc1)NCc1ccc2c(c1)OCO2	9	16	0.9	0.7	0.8
CCN(CC)CCNS(=O)(=O)c1ccc(C(=O)NN)cc1	-3	-10	1.3	1	1.1
C=CCn1c(=O)c2ccccc2n2c(SCC(=O)Nc3sc(C)c(CC)c3C(=O)OCC)nnc12	71*	6	0.9	0.8	1
CCOC(=O)N1CCC(NC(=O)c2cc(-c3ccc(F)cc3)[nH]c2C)CC1	2	67*	1	0.9	1
c1ccc(-c2cc(-c3nnc4n3N=C(c3ccc5ccccc5c3)CS4)[nH]n2)cc1	55*	5	1	1	0.9
COc1ccccc1NC(=O)CNc1ccc(F)c(Cl)c1	-2	-8	0.8	0.9	0.9
CCc1nccn1S(=O)(=O)c1ccc(Br)cc1Br	89*	-25	1	0.9	1.1
COc1ccc(S(=O)(=O)Nc2cccc(S(=O)(=O)N3CCCCCC3)c2)cc1	-2	-15	0.8	0.8	0.9
O=C(NCC1CCCO1)C(c1cccs1)N(Cc1ccccc1)C(=O)c1ccc(-c2ccccc2)[nH]1 (stereo not given)	68*	49	0.7	0.8	0.8
CCn1c(SC)nnc1-c1sc2cc(Cl)ccc2c1Cl	87*	35	0.9	0.9	0.9
Cc1onc(-c2ccccc2Cl)c1C(=O)N(C)C1CCCCC1	78*	10	1	1.1	1
O=C(NN=C1C2CC3CC(C2)CC1C3)c1cccc(S(=O)(=O)N2CCOCC2)c1	31	-4	1	0.9	1.1
CC(C)C(O)(CC#CCN1CCCC1)c1ccccc1 (stereo not given)	54*	4	1.3	1.3	1.4
CCCCC(CC)CNC(=O)CC1Nc2c3ccccc3nc(=S)n2C1=O (stereo not given)	30	0	1.2	0.6	1.2
O=[N+]([O-])c1cc(/C=N/O)ccc1Sc1ccccc1	78*	38	0.8	0.8	0.8
C/C(=N\Nc1cc(-c2ccccc2)nc(-c2ccc(Br)cc2)n1)c1cccc(N)c1	11	.	.	.	.
O=C(CNC(=O)c1ccncc1)N/N=C/c1ccccc1[N+](=O)[O-]	18	3	1.1	0.9	1.1
C[C@@H](O)C1NC(=O)[C@H](CCCCN)NC(=O)c2cc([N+](=O)[O-])cc(I)c2NCCC[C@@H](C(N)=O)NC1=O (stereo not given in full)	-1	3	1.1	0.9	1
COc1ccc(NC(=S)N2CCC(N(C)CC3CCCO3)CC2)cc1 (stereo not given)	93*	-3	0.8	1	0.9
CC1(C)CC(=O)C2=C(C1)Nc1ccccc1NC2c1ccc2c(c1)OCO2 (stereo not given)	51*	-18	1	0.8	0.9
CCN(CC)S(=O)(=O)c1ccc(C2=NOC3(C2)N(C)c2ccccc2C3(C)C)cc1 (stereo not given)	84*	16	1	0.9	0.9
SMILES	Lmaj promast	WT yeast gro inh	PMI activator	Diaph act CS	PMI act satM6P
CSc1ccc(/C=N/N2CCN(Cc3ccccc3)CC2)cc1	-4	5	0.8	0.8	0.9
c1ccc2sc(NC3=NCN(CC4CCCO4)CN3)nc2c1 (stereo not given)	-3	-9	1.1	1	1.1
CCOc1ccccc1-c1cc(C(=O)N/N=C/c2ccc3c(c2)OCO3)c2ccccc2n1	51*	20	0.9	0.8	0.9
O=C(c1ccccn1)N1CCN(S(=O)(=O)c2ccccc2)CC1	-6	-19	1	0.9	1
Cc1c(Nc2cc(Cl)c3nonc3c2[N+](=O)[O-])c(=O)n(-c2ccccc2)n1C	79*	26	1.1	0.9	0.9
COc1ccc(CN(CCC(c2ccc(F)cc2)C2CCOC(C)(C)C2)C(=O)c2ccco2)cc1 (stereo not given)	22	55	0.8	0.8	0.8
Cc1cccc(N2CCN(C(=O)c3ccc4ncsc4c3)CC2)c1C	61*	15	0.9	0.7	0.8
C/C(CC(=O)Nc1cc(Cl)ccc1Cl)=N\NC(N)=S	-2	-2	1.1	1.1	1.1
CC12CCC(C(=O)N(Cc3ccccc3)Cc3ccccc3)(OC1=O)C2(C)C (stereo not given)	72*	79*	1.1	0.9	1.1
CCC(Sc1nc2ccccc2s1)C(=O)Nc1cc(C)on1 (stereo not given)	67*	-10	1.1	0.9	1
Cc1cc(C)c(NC(=S)N(CCCN2CCN(C)CC2)Cc2cccs2)c(C)c1	18	8	1	0.9	1.1
Cc1cc(C)c2nc(SC3CCOC3=O)cc(C)c2c1 (stereo not given)	-3	18	1.5	0.9	2.5*
NC(=O)c1ccc(/C=N/O)nc1	-5	-9	1.1	1.1	1.1
O=C(NCc1ccncc1)C(=O)NCC(c1ccccc1)c1ccccc1	57*	-10	1	1	1
Cn1c(=O)[nH]c(=O)c2cc(C(=O)c3cc(F)ccc3O)cnc21	5	4	0.9	0.8	0.8
Cc1ccc(S(=O)(=O)C2(C(=O)N3CCN(C4CCCCC4)CC3)CC2)cc1	76*	-11	1.1	1.1	1.1
O=C(COC(=O)[C@@H]1CC(O)CN1S(=O)(=O)c1ccc2c(c1)OCCO2)NCc1ccc(F)cc1 (stereo not given in full)	-9	-10	1	1	1
CN1C(=O)c2ccc(NC(=S)NC(=O)C(C)(C)C)cc2C1=O	-1	-3	0.9	0.8	0.9
CN1CCN(Cc2cn[nH]c2-c2ccc(F)cc2F)[C@@H](c2ccccc2)C1	10	9	1	1	1
Fc1cccc(CN2CCN(Cc3nc(-c4cnccn4)no3)CC2)c1	-2	-18	1	0.9	1
CC1CCCN(C(=O)N2c3ccccc3Sc3ccccc32)C1 (stereo not given)	5	69*	1	0.9	1
CC(NCC(O)COC1CCC(C(C)(C)C)CC1)c1ccccc1 (stereo not given)	100*	72*	1.1	0.9	1
Cc1ccc(S(=O)(=O)N(CC(O)CN2CCCC2)c2ccccc2)cc1 (stereo not given)	-3	38	1	0.9	1
Cc1[nH]c2ccccc2c1C(=O)CSc1nc2cc(S(=O)(=O)N3CCCCC3)ccc2o1	55*	6	0.8	0.7	0.9
